How the values were obtained:
[1] = Inhibitory activity against hemolysis of antibody-sensitized sheep erythrocytes using human serum as complementary source in multiple assay; type: functional
In short: (§1)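 Antibody-sensitized sheep erythrocytes were exposed to compounds and to human serum in 0.1 M HEPES, 0.15 N NaCl, pH 7.4. Serum dilution was pre-set to lyse 80–90% of cells. Incubation 60 min at 37 °C, then centrifugation and supernatant A410 for hemoglobin release. Triplicate controls without serum were subtracted. Inhibition is relative to the no-compound sample.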

[2] = Inhibitory activity against C5a production by activated human serum complement; type: functional
In short: (§2)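 Human serum aliquots (400 μL) equilibrated at 37 °C with varying compound concentrations in 0.1 M Hepes, 0.15 N NaCl, pH 7.4. Complement activated with heat-aggregated IgG at 14 mg/mL, 10 min at 37 °C. C3a[desArg] and C5a[desArg] were measured by radioimmunoassay. Triplicates were averaged. Fractional inhibition is relative to the no-compound sample and the background without aggregated IgG.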

[3] = Inhibitory activity against hemolysis (complement-mediated erythrocyte lysis) of antibody-sensitized sheep erythrocytes using human serum as complementary source; type: functional; in short: as §1
Homo sapiens [4] = species: Homo sapiens; assay: Inhibitory activity against mitogen-stimulated PBL proliferation; type: functional
T-cell = assay: Inhibitory activity against lectin-stimulated T cell proliferation; type: functional, cell-based
[5] = (§3) Compound was tested to inhibit the production of C5a relative to C3a; type: functional, Homo sapiens; in short: as §2
[6] = as §3; type: functional, Homo sapiens; in short: as §2; remark: listed apart in the source
Homo sapiens [7] = species: Homo sapiens; assay: Inhibitory activity against mitogen-stimulated PBL proliferation; Range 1.7-2.8 mM; type: functional

| IC50 [2] [mM] | IC50 [5] [mM] | IC50 [6] [mM] | SMILES | IC50 [1] [mM] | IC50 ([3]; read-out: IC50) [mM] | IC50 (Homo sapiens [4]) [mM] | inhibition (T-cell) | IC50 (Homo sapiens [7]) [mM] | IC50 [3] |
| --- | --- | --- | --- | --- | --- | --- | --- | --- | --- |
| 3 | – | – | C[C@@H]1CCC2C(C)(C)[C@H](O)[C@H](O)C[C@]2(C)[C@@]12Cc1c(O)cc(C(=O)O)c(C=O)c1O2 (stereo not given in full) | 0.57 | 0.3 | 0.5 | Inhibit | – | – |
| – | 6 | 8 | COc1ccc(C(=O)O)c2c1CC(C)(C1CC=C(C)CC1)O2 (stereo not given) | – | – | – | – | < 2.8 | – |
| – | – | – | CC1=CCC(C2(C)Cc3c(O)ccc(C(=O)O)c3O2)CC1 (stereo not given) | – | – | – | – | < 2.8 | Less Effective |

Source: ChEMBL document CHEMBL1128306, “Design, synthesis, and evaluation of A/C/D-ring analogs of the fungal metabolite K-76 as potential complement inhibitors” (J Med Chem, 1995)
